In ChEMBL document CHEMBL1147097, “Trioxaquines are new antimalarial agents active on all erythrocytic forms, including gametocytes” (Antimicrob Agents Chemother, 2007):
Calls of active or inactive are those of the source.

Assays:
Plasmodium falciparum [1] = assay: Antimalarial activity against chloroquine-sensitive Plasmodium falciparum F32; assay type: functional, organism-based
Summary of the method: (§1)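 Asexual P. falciparum grown in culture at 37°C under 5% CO2 and exposed to drug dilutions for 48 h. Growth inhibition measured by radioactive micromethod. IC50 read graphically from concentration vs % growth inhibition; mean of at least three independent experiments.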

Plasmodium falciparum [2] = assay: Antimalarial activity against chloroquine-resistant Plasmodium falciparum FcB1; assay type: functional, organism-based; summary of the method: as §1
Plasmodium falciparum [3] = assay: Antimalarial activity against chloroquine-resistant Plasmodium falciparum FcM29; assay type: functional, organism-based; summary of the method: as §1
[4] = Ratio of IC50 for HCT cells to IC50 for Plasmodium falciparum; assay type: functional
Plasmodium falciparum [5] = assay: Antimalarial activity against chloroquine-sensitive Plasmodium falciparum Nigeria; assay type: functional, organism-based, Nigerian; summary of the method: as §1
[6] = Cytotoxicity against human HCT cells assessed as [3H]thymidine incorporation; assay type: cell-based
Summary of the method: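 HCT human colorectal tumour cells grown with 10% fetal calf serum and harvested with 0.05% trypsin-EDTA. Plated at 15 × 10^3 cells/well with drug dilutions.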

[7] = tested on: Plasmodium vinckei petteri; assay: Antimalarial activity against Plasmodium vinckei petteri infected intraperitoneally dosed Swiss Albino mice (Mus musculus); assay type: functional
Summary of the method: (§2)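 Four-day suppressive test: groups of five female Swiss albino mice infected i.p. on day 0 with 2 × 10^7 parasitized red cells, then dosed once daily for 4 days (i.p., p.o. or s.c.; DMSO vehicle, chloroquine in 0.9% NaCl). Parasitemia read on day 4 vs untreated controls; ED50/ED90 as % growth inhibition; CD50/CD90 = cure (no parasites at 60 days).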

[8] = tested on: Plasmodium vinckei petteri; assay: Antimalarial activity against Plasmodium vinckei petteri infected orally dosed Swiss Albino mice (Mus musculus); assay type: functional; conditions: for ED50 / ED90: Plasmodium vinckei, po; summary of the method: as §2
[9] = tested on: Plasmodium vinckei petteri; assay: Antimalarial activity against Plasmodium vinckei petteri infected subcutaneously dosed Swiss Albino mice (Mus musculus); assay type: functional; conditions: for ED50 / ED90: Plasmodium vinckei, sc; summary of the method: as §2
[10] = tested on: Plasmodium yoelii nigeriensis; assay: Antimalarial activity against Plasmodium yoelii nigeriensis infected mice (Mus musculus) by oral dose; assay type: functional; conditions: for ED50 / ED90: Plasmodium yoelii, po
Summary of the method: (§3)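 Four-day suppressive test with P. yoelii nigeriensis: infected mice given drug once daily for four consecutive days p.o. or s.c. (DMSO vehicle, chloroquine in 0.9% NaCl). Parasitemia compared with untreated controls. Cure was defined as no parasites detected after 60 days, with CD50 taken as the dose curing 50% of mice.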

[11] = tested on: Plasmodium yoelii nigeriensis; assay: Antimalarial activity against Plasmodium yoelii nigeriensis infected subcutaneously dosed mice (Mus musculus); assay type: functional; conditions: for ED50 / ED90: Plasmodium yoelii, sc; summary of the method: as §3
Plasmodium falciparum [12] = assay: Antimalarial activity against chloroquine-resistant Plasmodium falciparum W2 gametocytes (stage 2 & 3); assay type: functional, organism-based
Summary of the method: (§4)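 W2 gametocyte cultures treated with 50 mM N-acetyl-D-glucosamine for 3 or 5 days to remove asexual forms. Young (7-day) or old (13-day) cultures exposed to drug dilutions for 48 h. Giemsa thin films made and gametocytes counted per 6,000–10,000 erythrocytes. Mean of three independent experiments.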

Plasmodium falciparum [13] = assay: Antimalarial activity against chloroquine-resistant Plasmodium falciparum W2 gametocytes (stage 4 & 5); assay type: functional, organism-based; summary of the method: as §4
Plasmodium falciparum [14] = assay: Antimalarial activity against chloroquine-resistant Plasmodium falciparum W2 asexual […]; assay type: functional, organism-based
Mus musculus [15] = assay: Toxicity against intraperitoneally dosed Swiss mouse; assay type: organism-based; conditions: in vivo, ip
Summary of the method: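 Acute toxicity: noninfected Swiss mice (two to five per dose) given a single i.p. injection. LD50 is the dose killing 50% of mice within 60 days.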

Plasmodium falciparum [16] = assay: Growth inhibition after 6 hrs in chloroquine-resistant Plasmodium falciparum FcB1; assay type: functional, organism-based; conditions: FcB1, 6 h
Summary of the method: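 Plasmion-synchronized FcB1 parasites plated at ring stage and exposed to drug during successive 6-h windows of the erythrocytic cycle (one plate per period). Artemisinin tested at 7, 14, 28 nM; chloroquine at 120, 163, 232 nM; trioxaquine at 11.5, 23, 46 nM. Dilutions prepared daily.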

[17] = Ratio of LD50 for Swiss mice (Mus musculus) to ED50 for Plasmodium vinckei petteri infected mice (Mus musculus); assay type: functional
Summary of the method: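 Therapeutic index: LD50 (healthy Swiss mice, observed 60 days) divided by ED50 from the 4-day P. vinckei petteri suppressive test.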

[18] = tested on: Plasmodium vinckei petteri; assay: Antimalarial activity against Plasmodium vinckei petteri infected mice (Mus musculus) at 13 mg/kg/day, peroral administered 4 days after infection for 4 days; assay type: functional, organism-based
Summary of the method: (§5)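 Established-infection test: mice infected with 10^6 P. vinckei petteri on day 0 and left untreated until day 4. Then dosed p.o. by gavage once daily in DMSO for 4 days (days 4–7). Thin blood smears taken daily before and after treatment, with follow-up for recrudescence to 60 days.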

Mus musculus [19] = assay: Mortality rate in Plasmodium vinckei petteri infected mice (Mus musculus) at 50 mg/kg, subcutaneously; assay type: functional, organism-based; design: dose 50 mg/kg
Summary of the method: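 Subacute toxicity: P. vinckei petteri-infected mice dosed on four consecutive days (day 0–3) at 10, 25 or 50 mg/kg/day p.o., i.p. or s.c. Five mice per dose and route.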

[20] = tested on: Plasmodium vinckei petteri; assay: Antimalarial activity against Plasmodium vinckei petteri infected mice (Mus musculus) at 5 mg/kg/day, peroral administered 4 days after infection for 4 days; assay type: functional, organism-based; summary of the method: as §5
[21] = Plasmodium vinckei, ip, read-out: ED50
[22] = Plasmodium vinckei, ip, read-out: ED90

SMILES: CC(C)C1=C[C@H]2OC3(CCC(NCCNc4ccnc5cc(Cl)ccc45)CC3)OO[C@@]2(C)CC1 (stereo in doubt; form 7) [TRIOXAQUINE 3]
- IC50 (Plasmodium falciparum [1]): 7 nM
- IC50 (Plasmodium falciparum [2]): 7 nM
- IC50 (Plasmodium falciparum [3]): 7 nM

SMILES: CC(C)C1=C[C@H]2OC3(CCC(NCCNc4ccnc5cc(Cl)ccc45)CC3)OO[C@@]2(C)CC1.O=C(O)CC(O)(CC(=O)O)C(=O)O (stereo in doubt; form 5)
- Ratio IC50 [4]: 130
- IC50 (Plasmodium falciparum [5]): 23 nM
- IC50 (Plasmodium falciparum [2]): 5 nM
- IC50 [6]: 3000 nM
- CD50 [7]: 12 mg/kg/day
- CD90 [7]: >20 mg/kg/day
- CD50 [8]: >25 mg/kg/day
- CD90 [8]: >25 mg/kg/day
- ED50 [8]: 17 mg/kg/day
- ED90 [8]: 23 mg/kg/day
- CD50 [9]: >10 mg/kg/day
- CD90 [9]: >10 mg/kg/day
- ED50 [9]: 2.8 mg/kg/day
- ED90 [9]: 8 mg/kg/day
- CD50 [10]: 22 mg/kg/day
- CD90 [10]: 24 mg/kg/day
- ED50 [10]: 15 mg/kg/day
- ED90 [10]: 23 mg/kg/day
- CD50 [11]: 3 mg/kg/day
- CD90 [11]: 12 mg/kg/day
- ED50 [11]: 2 mg/kg/day
- ED90 [11]: 5 mg/kg/day
- IC50 (Plasmodium falciparum [12]): 69 nM
- IC50 (Plasmodium falciparum [13]): 67 nM
- IC50 (Plasmodium falciparum [14]): 28 nM
- LD50 (Mus musculus [15]): 70 mg/kg/day
- IC50 (Plasmodium falciparum [16]): 18 nM

SMILES: COc1cc(NC(C)CCCN)c2ncccc2c1 (configuration not stated) [PRIMAQUINE]
- IC50 (Plasmodium falciparum [12]): 4580 nM
- IC50 (Plasmodium falciparum [13]): 1540 nM
- IC50 (Plasmodium falciparum [14]): 1320 nM

SMILES: CC(C)C1=C[C@H]2OC3(CCC(NCCNc4ccnc5cc(Cl)ccc45)CC3)OO[C@@]2(C)CC1.O=C(O)CC(O)(CC(=O)O)C(=O)O (stereo in doubt; form 9)
- ED50 [7]: 3 mg/kg/day
- ED90 [7]: 8 mg/kg/day

SMILES: CC(C)C1=C[C@H]2OC3(CCC(NCCNc4ccnc5cc(Cl)ccc45)CC3)OO[C@@]2(C)CC1 (stereo in doubt; form 3)
- IC50 (Plasmodium falciparum [2]): 47 nM
- IC50 (Plasmodium falciparum [3]): 23 nM

SMILES: CC(C)C1=C[C@H]2OC3(CCC(NCCNc4ccnc5cc(Cl)ccc45)CC3)OO[C@@]2(C)CC1 (stereo in doubt; form 2)
- IC50 (Plasmodium falciparum [2]): 48 nM
- IC50 (Plasmodium falciparum [3]): 32 nM

SMILES: CO[C@H]1O[C@@H]2O[C@@]3(C)CC[C@H]4[C@H](C)CC[C@@H]([C@H]1C)[C@@]24OO3
- ED50 [7, 21]: 0.3 mg/kg/day
- ED90 [7, 22]: 0.7 mg/kg/day

SMILES: CC(C)C1=C[C@H]2OC3(CCC(NCCNc4ccnc5cc(Cl)ccc45)CC3)OO[C@@]2(C)CC1 (stereo in doubt; form 5)
- Ratio LD50/ED50 [17]: 23

SMILES: CC(C)C1=C[C@H]2OC3(CCC(NCCNc4ccnc5cc(Cl)ccc45)CC3)OO[C@@]2(C)CC1 (stereo in doubt; form 8) [TRIOXAQUINE 3]
- IC50 (Plasmodium falciparum [1]): 11 nM
- IC50 (Plasmodium falciparum [2]): 8 nM
- IC50 (Plasmodium falciparum [3]): 12 nM

SMILES: CC(C)C1=C[C@H]2OC3(CCC(NCCNc4ccnc5cc(Cl)ccc45)CC3)OO[C@@]2(C)CC1 (some centres not stated)
- Activity [18]: Active
- Ratio LD50/ED50 [17]: 100
- Activity (Mus musculus [19]): inactive

SMILES: C[C@H]1[C@H](OC(=O)CCC(=O)O)O[C@@H]2O[C@@]3(C)CC[C@H]4[C@H](C)CC[C@@H]1[C@@]24OO3 [ARTESUNATE]
- IC50 (Plasmodium falciparum [3]; Plasmodium falciparum, FcM29): 1.6 nM
- CD50 [8]: 19 mg/kg/day
- CD90 [8]: 28 mg/kg/day
- ED50 [8]: 2.5 mg/kg/day
- ED90 [8]: 8 mg/kg/day
- CD50 [9]: 2.5 mg/kg/day
- CD90 [9]: 7.5 mg/kg/day
- ED50 [9]: 0.3 mg/kg/day
- ED90 [9]: 0.8 mg/kg/day
- IC50 (Plasmodium falciparum [12]): 72 nM
- IC50 (Plasmodium falciparum [13]): 108 nM
- IC50 (Plasmodium falciparum [14]): 6 nM

SMILES: C[C@@H]1CC[C@H]2[C@@H](C)C(=O)O[C@@H]3O[C@@]4(C)CC[C@@H]1[C@]32OO4 [ARTEMISININ]
- Ratio IC50 [4]: 4370
- Activity [20]: Active
- IC50 (Plasmodium falciparum [1]; Plasmodium falciparum, F32): 6 nM
- IC50 (Plasmodium falciparum [2]; Plasmodium falciparum, FcB1): 5 nM
- IC50 (Plasmodium falciparum [3]; Plasmodium falciparum, FcM29): 8 nM
- IC50 [6]: > 35000 nM
- ED50 [7, 21]: 4 mg/kg/day
- ED90 [7, 22]: > 5 mg/kg/day
- CD50 [8]: >25 mg/kg/day
- CD90 [8]: >25 mg/kg/day
- ED50 [8]: 17 mg/kg/day
- ED90 [8]: 30 mg/kg/day
- CD50 [9]: >10 mg/kg/day
- CD90 [9]: >10 mg/kg/day
- ED50 [9]: 3.2 mg/kg/day
- ED90 [9]: 8 mg/kg/day
- CD50 [10]: 75 mg/kg/day
- CD90 [10]: >100 mg/kg/day
- ED50 [10]: 16 mg/kg/day
- ED90 [10]: 27 mg/kg/day
- CD50 [11]: 7 mg/kg/day
- CD90 [11]: 23 mg/kg/day
- ED50 [11]: 5 mg/kg/day
- ED90 [11]: 23 mg/kg/day
- IC50 (Plasmodium falciparum [16]): 15 nM

SMILES: CCN(CC)CCCC(C)Nc1ccnc2cc(Cl)ccc12 (configuration not stated) [CHLOROQUINE]
- IC50 [6]: 50000 nM
- CD50 [11]: 3 mg/kg/day
- CD90 [11]: 5 mg/kg/day
- ED50 [11]: 3 mg/kg/day
- ED90 [11]: 5 mg/kg/day

SMILES: O=C1C(O)=C([C@H]2CC[C@H](c3ccc(Cl)cc3)CC2)C(=O)c2ccccc21 [ATOVAQUONE]
- IC50 (Plasmodium falciparum [12]): 24000 nM
- IC50 (Plasmodium falciparum [13]): 50400 nM
- IC50 (Plasmodium falciparum [14]): 4.6 nM

SMILES: CC(C)C1=C[C@H]2OC3(CCC(NCCNc4ccnc5cc(Cl)ccc45)CC3)OO[C@@]2(C)CC1.O=C(O)CC(O)(CC(=O)O)C(=O)O (stereo in doubt; form 10)
- CD50 [7]: 7 mg/kg/day
- ED50 [7]: 7 mg/kg/day
- ED90 [7]: 2.5 mg/kg/day

SMILES: COc1cc(NC(C)CCCNC2CCC3(CC2)OO[C@@]2(C)CCC(C(C)C)=C[C@H]2O3)c2ncccc2c1 (some centres not stated)
- IC50 (Plasmodium falciparum [12]): 57 nM
- IC50 (Plasmodium falciparum [13]): 46 nM
- IC50 (Plasmodium falciparum [14]): 43 nM

SMILES: CC(C)C1=C[C@H]2OC3(CCC(NCCNc4ccnc5cc(Cl)ccc45)CC3)OO[C@@]2(C)CC1 (stereo in doubt; form 6) [TRIOXAQUINE 3]
- IC50 (Plasmodium falciparum [1]): 18 nM
- IC50 (Plasmodium falciparum [5]): 18 nM
- IC50 (Plasmodium falciparum [2]): 26 nM
- IC50 (Plasmodium falciparum [3]): 18 nM

SMILES: CC(C)C1=C[C@H]2OC3(CCC(NCCNc4ccnc5cc(Cl)ccc45)CC3)OO[C@@]2(C)CC1 (stereo in doubt; form 1)
- IC50 (Plasmodium falciparum [2]): 49 nM
- IC50 (Plasmodium falciparum [3]): 29 nM

SMILES: CC(C)C1=C[C@H]2OC3(CCC(NCCNc4ccnc5cc(Cl)ccc45)CC3)OO[C@@]2(C)CC1 (stereo in doubt; form 4)
- IC50 (Plasmodium falciparum [2]): 43 nM
- IC50 (Plasmodium falciparum [3]): 19 nM
